ChEMBL document CHEMBL2176955, “Discovery of the macrocycle 11-(2-pyrrolidin-1-yl-ethoxy)-14,19-dioxa-5,7,26-triaza-tetracyclo[19.3.1.1(2,6).1(8,12)]heptacosa-1(25),2(26),3,5,8,10,12(27),16,21,23-decaene (SB1518), a potent Janus kinase 2/fms-like tyrosine kinase-3 (JAK2/FLT3) inhibitor for the treatment of myelofibrosis and …” (J Med Chem, 2011)

Experiments:
[1] = target: Cytochrome P450 2D6 (Homo sapiens, UniProt P10635)
[2] = physchem; conditions: phosphate buffer saline, pH 7
[3] = target: Tyrosine-protein kinase JAK2 (Homo sapiens, UniProt O60674); assay: Inhibition of recombinant JAK2 using Poly (Glu,Ala,Tyr) as substrate after 2 hrs by luminescence assay
[4] = target: T1, Tyrosine-protein kinase JAK3 (Homo sapiens, UniProt P52333); assay: Inhibition of recombinant JAK3 using Poly (Glu,Ala,Tyr) as substrate after 2 hrs by luminescence assay
T1 sequence (P52333 whole entry): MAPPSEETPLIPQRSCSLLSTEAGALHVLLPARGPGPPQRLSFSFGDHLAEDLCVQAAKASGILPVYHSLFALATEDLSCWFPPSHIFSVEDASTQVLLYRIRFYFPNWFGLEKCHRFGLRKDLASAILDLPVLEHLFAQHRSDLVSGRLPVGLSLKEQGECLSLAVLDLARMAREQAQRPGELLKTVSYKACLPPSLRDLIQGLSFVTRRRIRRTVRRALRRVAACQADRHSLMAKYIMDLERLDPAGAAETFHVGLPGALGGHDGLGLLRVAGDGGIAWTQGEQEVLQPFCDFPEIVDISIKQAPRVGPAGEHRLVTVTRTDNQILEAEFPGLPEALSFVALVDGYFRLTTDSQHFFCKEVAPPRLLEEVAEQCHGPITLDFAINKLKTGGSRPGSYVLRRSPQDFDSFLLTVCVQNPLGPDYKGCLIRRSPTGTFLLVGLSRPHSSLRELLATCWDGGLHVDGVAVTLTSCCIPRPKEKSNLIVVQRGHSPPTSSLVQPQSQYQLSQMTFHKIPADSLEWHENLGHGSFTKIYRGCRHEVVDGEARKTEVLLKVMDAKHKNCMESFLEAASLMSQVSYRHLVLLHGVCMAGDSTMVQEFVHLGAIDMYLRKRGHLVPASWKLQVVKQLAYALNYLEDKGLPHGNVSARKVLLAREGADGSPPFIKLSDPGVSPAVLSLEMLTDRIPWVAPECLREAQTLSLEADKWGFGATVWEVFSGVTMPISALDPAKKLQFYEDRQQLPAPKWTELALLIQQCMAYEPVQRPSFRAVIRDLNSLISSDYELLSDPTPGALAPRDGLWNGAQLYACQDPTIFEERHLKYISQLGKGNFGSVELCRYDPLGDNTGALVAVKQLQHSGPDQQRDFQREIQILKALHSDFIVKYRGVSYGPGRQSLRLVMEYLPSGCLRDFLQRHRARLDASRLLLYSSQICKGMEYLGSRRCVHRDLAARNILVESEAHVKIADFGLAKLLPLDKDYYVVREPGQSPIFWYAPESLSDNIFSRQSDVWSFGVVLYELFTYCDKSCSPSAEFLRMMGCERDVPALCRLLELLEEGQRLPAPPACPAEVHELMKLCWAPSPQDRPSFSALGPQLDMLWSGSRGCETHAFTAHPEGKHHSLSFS

[5] = target: Tyrosine-protein kinase JAK1 (Homo sapiens, UniProt P23458); assay: Inhibition of recombinant JAK1 using Poly (Glu,Ala,Tyr) as substrate after 2 hrs by luminescence assay
In short: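 Luciferase-coupled ATP-depletion luminescence assay in 50 mM Hepes pH 7.5 with MgCl₂, MnCl₂, BGP, DTT and orthovanadate, 2 h at room temperature. Conditions per target: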

[6] = target: Non-receptor tyrosine-protein kinase TYK2 (Homo sapiens, UniProt P29597); assay: Inhibition of recombinant TYK2
[7] = target: T2, Receptor-type tyrosine-protein kinase FLT3 (Homo sapiens, UniProt P36888); assay: Inhibition of recombinant FLT3 using Poly (Glu,Tyr) as substrate after 2 hrs by luminescence assay
T2 sequence (P36888 whole entry): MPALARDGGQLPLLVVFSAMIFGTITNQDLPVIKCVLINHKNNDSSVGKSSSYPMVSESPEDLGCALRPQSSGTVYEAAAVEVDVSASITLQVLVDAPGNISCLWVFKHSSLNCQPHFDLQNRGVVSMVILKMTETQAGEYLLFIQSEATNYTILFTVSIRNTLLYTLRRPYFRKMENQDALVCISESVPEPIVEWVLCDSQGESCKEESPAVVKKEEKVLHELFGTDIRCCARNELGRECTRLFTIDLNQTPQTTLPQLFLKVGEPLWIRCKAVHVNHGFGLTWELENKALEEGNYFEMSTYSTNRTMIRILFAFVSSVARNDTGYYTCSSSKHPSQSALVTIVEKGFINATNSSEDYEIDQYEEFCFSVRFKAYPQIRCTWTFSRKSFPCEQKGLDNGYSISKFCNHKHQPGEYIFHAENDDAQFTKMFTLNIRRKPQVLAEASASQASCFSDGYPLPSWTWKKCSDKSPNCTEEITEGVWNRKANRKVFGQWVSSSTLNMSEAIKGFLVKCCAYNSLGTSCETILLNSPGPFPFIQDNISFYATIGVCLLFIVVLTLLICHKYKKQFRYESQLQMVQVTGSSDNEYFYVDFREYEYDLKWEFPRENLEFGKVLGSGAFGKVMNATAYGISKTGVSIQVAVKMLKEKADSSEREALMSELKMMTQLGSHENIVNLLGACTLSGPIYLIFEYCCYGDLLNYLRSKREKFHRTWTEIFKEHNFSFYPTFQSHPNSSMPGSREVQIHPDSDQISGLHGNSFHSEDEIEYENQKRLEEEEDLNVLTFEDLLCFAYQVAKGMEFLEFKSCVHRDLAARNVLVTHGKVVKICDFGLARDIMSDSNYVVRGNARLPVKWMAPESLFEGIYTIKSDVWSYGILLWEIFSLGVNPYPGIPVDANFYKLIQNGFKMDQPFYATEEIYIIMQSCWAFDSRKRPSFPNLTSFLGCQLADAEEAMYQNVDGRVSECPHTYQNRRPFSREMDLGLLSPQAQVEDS

[8] = Antiproliferative activity against mouse BA/F3 cells harboring JAK2 V617F mutation assessed as cell viability after 48 hrs by Cell titer Glo assay; assay type: functional; conditions: BaF3, 48 h
[9] = in vitro; conditions: mouse, liver microsomes
[10] = system: MV4-11; assay: Antiproliferative activity against human MV4-11 cells harboring FLT3 […] mutant assessed as cell viability after 48 hrs by Cell titer Glo assay; assay type: functional; conditions: MV4-11, 48 h
[11] = target: Cytochrome P450 3A4 (Homo sapiens, UniProt P08684)
[12] = target: Cyclin-dependent kinase 2/cyclin A (Homo sapiens, UniProt P24941); assay: Inhibition of recombinant CDK2/Cyclin A using RbinG as substrate after 2 hrs by luminescence assay; assay type: protein-complex assay
[13] = in vitro; conditions: PAMPA
[14] = in vitro; conditions: human, liver microsomes

Sequence of Non-receptor tyrosine-protein kinase TYK2 (P29597 whole entry): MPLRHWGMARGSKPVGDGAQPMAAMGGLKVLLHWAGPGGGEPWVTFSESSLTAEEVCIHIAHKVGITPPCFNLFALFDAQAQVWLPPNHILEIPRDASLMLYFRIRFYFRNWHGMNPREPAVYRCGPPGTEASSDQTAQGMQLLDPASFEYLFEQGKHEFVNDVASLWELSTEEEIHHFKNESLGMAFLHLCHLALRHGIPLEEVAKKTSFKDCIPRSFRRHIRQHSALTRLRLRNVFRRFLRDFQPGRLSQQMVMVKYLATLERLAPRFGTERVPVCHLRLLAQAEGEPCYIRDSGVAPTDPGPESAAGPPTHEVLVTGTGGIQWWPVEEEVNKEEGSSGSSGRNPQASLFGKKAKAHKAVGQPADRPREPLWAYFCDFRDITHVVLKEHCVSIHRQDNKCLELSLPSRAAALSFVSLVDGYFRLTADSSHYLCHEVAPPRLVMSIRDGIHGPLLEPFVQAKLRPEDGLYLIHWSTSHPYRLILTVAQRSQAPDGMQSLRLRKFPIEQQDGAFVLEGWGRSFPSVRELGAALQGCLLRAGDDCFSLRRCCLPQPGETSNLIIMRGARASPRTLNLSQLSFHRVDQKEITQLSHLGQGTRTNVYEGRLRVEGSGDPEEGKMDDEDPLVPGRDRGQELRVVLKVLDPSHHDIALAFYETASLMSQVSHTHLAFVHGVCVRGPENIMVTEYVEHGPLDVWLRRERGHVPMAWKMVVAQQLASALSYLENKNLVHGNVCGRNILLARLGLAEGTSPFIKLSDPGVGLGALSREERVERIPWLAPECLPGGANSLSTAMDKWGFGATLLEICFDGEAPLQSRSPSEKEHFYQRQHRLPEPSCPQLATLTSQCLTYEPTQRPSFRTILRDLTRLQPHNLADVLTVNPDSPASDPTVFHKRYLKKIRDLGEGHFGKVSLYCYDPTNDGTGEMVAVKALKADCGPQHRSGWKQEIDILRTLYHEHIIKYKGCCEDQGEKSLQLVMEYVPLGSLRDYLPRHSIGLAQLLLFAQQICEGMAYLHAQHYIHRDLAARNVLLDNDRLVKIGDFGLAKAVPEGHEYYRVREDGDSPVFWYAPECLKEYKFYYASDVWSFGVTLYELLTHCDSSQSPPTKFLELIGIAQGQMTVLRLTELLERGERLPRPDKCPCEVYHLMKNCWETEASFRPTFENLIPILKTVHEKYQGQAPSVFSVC
Sequence of Tyrosine-protein kinase JAK2 (O60674 whole entry): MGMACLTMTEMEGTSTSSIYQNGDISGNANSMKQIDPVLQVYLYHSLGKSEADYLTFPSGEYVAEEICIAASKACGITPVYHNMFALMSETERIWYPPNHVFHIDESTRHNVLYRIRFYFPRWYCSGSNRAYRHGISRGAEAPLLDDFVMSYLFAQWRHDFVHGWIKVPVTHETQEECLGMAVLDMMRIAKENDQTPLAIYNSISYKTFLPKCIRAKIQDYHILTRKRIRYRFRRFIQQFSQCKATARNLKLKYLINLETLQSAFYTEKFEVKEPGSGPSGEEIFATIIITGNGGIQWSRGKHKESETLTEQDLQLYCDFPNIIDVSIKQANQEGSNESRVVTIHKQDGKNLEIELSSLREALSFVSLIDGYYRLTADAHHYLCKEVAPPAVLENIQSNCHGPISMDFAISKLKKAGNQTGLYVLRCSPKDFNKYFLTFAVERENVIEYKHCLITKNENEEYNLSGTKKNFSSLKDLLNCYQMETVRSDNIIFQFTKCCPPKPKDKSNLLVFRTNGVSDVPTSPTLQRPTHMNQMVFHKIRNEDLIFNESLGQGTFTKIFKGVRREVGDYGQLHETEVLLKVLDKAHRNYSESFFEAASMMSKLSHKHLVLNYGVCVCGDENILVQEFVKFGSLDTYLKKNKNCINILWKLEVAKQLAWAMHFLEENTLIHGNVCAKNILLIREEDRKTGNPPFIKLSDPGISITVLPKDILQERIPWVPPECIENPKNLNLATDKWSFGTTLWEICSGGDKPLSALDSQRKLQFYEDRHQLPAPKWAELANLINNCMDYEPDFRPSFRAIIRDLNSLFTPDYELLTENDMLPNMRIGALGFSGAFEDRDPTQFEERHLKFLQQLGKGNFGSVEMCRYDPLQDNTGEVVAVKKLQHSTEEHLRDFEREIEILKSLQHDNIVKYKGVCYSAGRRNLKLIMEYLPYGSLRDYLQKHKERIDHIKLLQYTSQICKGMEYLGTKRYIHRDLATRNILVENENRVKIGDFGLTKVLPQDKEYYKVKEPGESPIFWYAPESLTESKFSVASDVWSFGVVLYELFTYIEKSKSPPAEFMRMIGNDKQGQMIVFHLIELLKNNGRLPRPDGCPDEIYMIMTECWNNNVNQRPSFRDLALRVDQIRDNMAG
Sequence of Tyrosine-protein kinase JAK1 (P23458 whole entry): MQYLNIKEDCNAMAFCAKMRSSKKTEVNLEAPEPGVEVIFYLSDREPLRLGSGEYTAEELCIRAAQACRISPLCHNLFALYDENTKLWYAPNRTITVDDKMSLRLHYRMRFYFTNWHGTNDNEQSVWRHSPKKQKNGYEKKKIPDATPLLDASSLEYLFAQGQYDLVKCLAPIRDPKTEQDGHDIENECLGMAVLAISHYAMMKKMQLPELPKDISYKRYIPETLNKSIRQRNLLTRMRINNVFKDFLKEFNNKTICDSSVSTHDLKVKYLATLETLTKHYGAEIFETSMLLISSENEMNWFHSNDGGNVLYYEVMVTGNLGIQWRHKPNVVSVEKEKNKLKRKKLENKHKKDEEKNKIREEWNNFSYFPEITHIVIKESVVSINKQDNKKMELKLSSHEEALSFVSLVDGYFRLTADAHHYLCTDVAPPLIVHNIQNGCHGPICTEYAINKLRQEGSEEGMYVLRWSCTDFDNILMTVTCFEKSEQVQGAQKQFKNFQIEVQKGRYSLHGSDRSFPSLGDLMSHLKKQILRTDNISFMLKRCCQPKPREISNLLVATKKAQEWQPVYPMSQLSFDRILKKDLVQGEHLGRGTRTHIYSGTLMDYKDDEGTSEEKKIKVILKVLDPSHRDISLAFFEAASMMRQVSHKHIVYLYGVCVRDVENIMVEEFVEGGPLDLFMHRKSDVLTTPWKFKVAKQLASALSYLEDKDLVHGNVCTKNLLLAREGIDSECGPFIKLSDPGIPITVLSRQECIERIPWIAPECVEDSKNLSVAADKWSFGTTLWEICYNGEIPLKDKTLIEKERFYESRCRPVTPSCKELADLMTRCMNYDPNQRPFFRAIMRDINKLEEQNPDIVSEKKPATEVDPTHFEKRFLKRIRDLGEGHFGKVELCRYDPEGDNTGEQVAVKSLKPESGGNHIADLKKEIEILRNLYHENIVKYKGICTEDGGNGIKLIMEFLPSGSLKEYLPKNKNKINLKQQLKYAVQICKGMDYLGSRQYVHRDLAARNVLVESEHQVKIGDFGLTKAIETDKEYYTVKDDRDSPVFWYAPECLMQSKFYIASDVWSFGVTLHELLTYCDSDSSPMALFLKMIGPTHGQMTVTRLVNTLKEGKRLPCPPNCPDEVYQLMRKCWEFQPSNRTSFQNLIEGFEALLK
Sequence of Cytochrome P450 3A4 (P08684 whole entry): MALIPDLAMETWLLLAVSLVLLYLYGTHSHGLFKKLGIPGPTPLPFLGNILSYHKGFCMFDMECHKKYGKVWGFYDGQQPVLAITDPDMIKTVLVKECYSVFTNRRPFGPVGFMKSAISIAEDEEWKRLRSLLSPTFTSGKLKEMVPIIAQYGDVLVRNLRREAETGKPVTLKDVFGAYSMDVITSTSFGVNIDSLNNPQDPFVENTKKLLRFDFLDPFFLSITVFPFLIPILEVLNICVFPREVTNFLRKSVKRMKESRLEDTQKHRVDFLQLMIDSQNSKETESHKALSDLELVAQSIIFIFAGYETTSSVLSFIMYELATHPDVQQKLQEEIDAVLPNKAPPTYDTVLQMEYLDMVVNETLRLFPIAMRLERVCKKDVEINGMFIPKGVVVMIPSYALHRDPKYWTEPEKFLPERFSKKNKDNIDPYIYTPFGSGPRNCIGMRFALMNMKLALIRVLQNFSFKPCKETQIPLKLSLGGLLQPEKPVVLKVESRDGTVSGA
Sequence of Cytochrome P450 2D6 (P10635 whole entry): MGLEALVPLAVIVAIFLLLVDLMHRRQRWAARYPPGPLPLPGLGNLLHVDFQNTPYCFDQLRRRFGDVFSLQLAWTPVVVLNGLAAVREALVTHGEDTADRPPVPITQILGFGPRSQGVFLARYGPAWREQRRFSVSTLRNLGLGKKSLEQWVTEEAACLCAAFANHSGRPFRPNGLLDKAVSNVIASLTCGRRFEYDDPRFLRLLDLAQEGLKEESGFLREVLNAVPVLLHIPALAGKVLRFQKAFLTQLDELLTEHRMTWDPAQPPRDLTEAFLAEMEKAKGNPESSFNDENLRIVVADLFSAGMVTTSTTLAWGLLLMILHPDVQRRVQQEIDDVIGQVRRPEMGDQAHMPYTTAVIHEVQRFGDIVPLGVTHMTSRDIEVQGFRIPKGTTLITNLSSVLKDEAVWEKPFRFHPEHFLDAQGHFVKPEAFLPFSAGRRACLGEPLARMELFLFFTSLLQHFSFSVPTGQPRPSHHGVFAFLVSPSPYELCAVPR

In the case of `CCN(CC)CCOc1ccc2cc1COCC=CCOCc1cccc(c1)-c1ccnc(n1)N2` (mixture of isomers), the IC50 [1] is reported as over 10000 nM, the solubility [2] is reported as 147 µg/mL and the IC50 [3] is reported as 24 nM. The IC50 [4] was 620 nM, the IC50 [5] was 3500 nM and the IC50 [6] was 79 nM. For the same molecule, the IC50 [7] was 29 nM, the GI50 [8] was 150 nM and the half-life at 5 µM [9] was 16 min. For the same molecule, the GI50 [10] was 37 nM, the IC50 [11] was 2800 nM and the IC50 [12] was 4700 nM. For the same molecule, the Papp at 5 h, 1 µM [13] was 15.8 ×10⁻⁶ cm/s and the half-life at 5 µM [14] was 44 min.
`Cc1cnc2nc1-c1cccc(c1)COCC=CCOCc1cc(ccc1OCCN1CCCC1)N2` showed an IC50 [3] of 7 nM, an IC50 [4] of 89 nM and an IC50 [5] of 1000 nM. It also gave an IC50 [6] of 57 nM, an IC50 [7] of 19 nM and a GI50 [8] of 180 nM. The half-life at 5 µM [9] was 40 min, the GI50 [10] was 51 nM and the half-life at 5 µM [14] was over 60 min.
`C1=CCOCc2cc(ccc2OCCN2CCCCC2)Nc2nccc(n2)-c2cccc(c2)COC1` (mixture of isomers) gave an IC50 [1] of over 10000 nM, an IC50 [3] of 15 nM and an IC50 [4] of 750 nM. For the same molecule, the IC50 [5] was 950 nM, the IC50 [6] was 84 nM and the IC50 [7] was 26 nM. For the same molecule, the GI50 [8] was 160 nM, the half-life at 5 µM [9] was 11 min and the IC50 [11] was 370 nM. It also gave an IC50 [12] of 2700 nM, a Papp at 5 h, 1 µM [13] of 3.93 ×10⁻⁶ cm/s and a half-life at 5 µM [14] of over 60 min.
`COc1ccc2cc1COCC=CCOCc1cc(ccc1OCCN1CCCC1)Nc1nccc-2n1` (mixture of isomers) showed an IC50 [1] of over 10000 nM, a solubility [2] of 60.8 µg/mL and an IC50 [3] of 19 nM. It also gave an IC50 [4] of 890 nM, an IC50 [5] of over 10000 nM and an IC50 [6] of 180 nM. For the same molecule, the IC50 [7] was 92 nM, the GI50 [8] was 100 nM and the half-life at 5 µM [9] was 29 min. The GI50 [10] was 85 nM, the IC50 [11] was over 10000 nM and the IC50 [12] was over 10000 nM. The Papp at 5 h, 1 µM [13] was 10.1 ×10⁻⁶ cm/s and the half-life at 5 µM [14] was over 60 min.
